Test results: ChEMBL document CHEMBL3734675, “Synthesis, antimycobacterial and antibacterial activity of fluoroquinolone derivatives containing an 3-alkoxyimino-4-(cyclopropylanimo)methylpyrrolidine moiety” (2015)
Values after ≈ are worked out from the molar mass of the structure shown.

What was measured:
Type in all cases: functional
[1] = system: Mycobacterium tuberculosis; assay: Antimycobacterial activity against Mycobacterium tuberculosis H37Rv ATCC 27294 incubated for 7 days by microplate Alamar Blue assay; conditions: H37Rv ATCC 27294, 168 h
Summary of the method: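 Fluorescence read-out. MIC is the lowest concentration that reduces fluorescence by at least 90% relative to the mean of replicate bacterium-only controls. Isoniazid and rifampicin were included as reference drugs.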

[2] = system: Escherichia coli; assay: Antibacterial activity against Escherichia coli ATCC 25922 after 18 to 24 hrs by two-fold serial dilution method
Summary of the method: (§1)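 Twofold serial dilution in agar media against Gram-positive and Gram-negative strains. Plates incubated at 35 °C for 18–24 h. MIC read as the lowest compound concentration giving complete inhibition of bacterial growth.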

[3] = system: Escherichia coli; assay: Antibacterial activity against extended-spectrum beta-lactamase producing Escherichia coli 14-1 after 18 to 24 hrs by two-fold serial dilution method; summary of the method: as §1
[4] = system: Escherichia coli; assay: Antibacterial activity against extended-spectrum beta-lactamase producing Escherichia coli 14-2 after 18 to 24 hrs by two-fold serial dilution method; summary of the method: as §1
[5] = system: Escherichia coli; assay: Antibacterial activity against Escherichia coli 14-1 after 18 to 24 hrs by two-fold serial dilution method; summary of the method: as §1
[6] = system: Escherichia coli; assay: Antibacterial activity against Escherichia coli 14-2 after 18 to 24 hrs by two-fold serial dilution method; summary of the method: as §1
[7] = system: Klebsiella pneumoniae; assay: Antibacterial activity against extended-spectrum beta-lactamase producing Klebsiella pneumoniae 14-17 after 18 to 24 hrs by two-fold serial dilution method; summary of the method: as §1
[8] = system: Klebsiella pneumoniae; assay: Antibacterial activity against extended-spectrum beta-lactamase producing Klebsiella pneumoniae 14-18 after 18 to 24 hrs by two-fold serial dilution method; summary of the method: as §1
[9] = system: Klebsiella pneumoniae; assay: Antibacterial activity against extended-spectrum beta-lactamase producing Klebsiella pneumoniae 14-19 after 18 to 24 hrs by two-fold serial dilution method; summary of the method: as §1
[10] = system: Klebsiella pneumoniae; assay: Antibacterial activity against Klebsiella pneumoniae 14-1 after 18 to 24 hrs by two-fold serial dilution method; summary of the method: as §1
[11] = system: Klebsiella pneumoniae; assay: Antibacterial activity against Klebsiella pneumoniae 14-2 after 18 to 24 hrs by two-fold serial dilution method; summary of the method: as §1
[12] = system: Klebsiella pneumoniae; assay: Antibacterial activity against Klebsiella pneumoniae 14-3 after 18 to 24 hrs by two-fold serial dilution method; summary of the method: as §1
[13] = system: Klebsiella pneumoniae; assay: Antibacterial activity against Klebsiella pneumoniae 14-4 after 18 to 24 hrs by two-fold serial dilution method; summary of the method: as §1
[14] = system: Pseudomonas aeruginosa; assay: Antibacterial activity against Pseudomonas aeruginosa ATCC 27853 after 18 to 24 hrs by two-fold serial dilution method; summary of the method: as §1
[15] = system: Pseudomonas aeruginosa; assay: Antibacterial activity against Pseudomonas aeruginosa 14-9 after 18 to 24 hrs by two-fold serial dilution method; summary of the method: as §1
[16] = system: Pseudomonas aeruginosa; assay: Antibacterial activity against Pseudomonas aeruginosa 14-14 after 18 to 24 hrs by two-fold serial dilution method; summary of the method: as §1
[17] = system: Pseudomonas aeruginosa; assay: Antibacterial activity against Pseudomonas aeruginosa 14-15 after 18 to 24 hrs by two-fold serial dilution method; summary of the method: as §1
[18] = system: Pseudomonas aeruginosa; assay: Antibacterial activity against Pseudomonas aeruginosa 14-16 after 18 to 24 hrs by two-fold serial dilution method; summary of the method: as §1
[19] = system: Staphylococcus aureus; assay: Antibacterial activity against Staphylococcus aureus CMCC 26003 after 18 to 24 hrs by two-fold serial dilution method; summary of the method: as §1
[20] = system: Staphylococcus aureus; assay: Antibacterial activity against methicillin-sensitive Staphylococcus aureus 14-1 after 18 to 24 hrs by two-fold serial dilution method; summary of the method: as §1
[21] = system: Staphylococcus aureus; assay: Antibacterial activity against methicillin-sensitive Staphylococcus aureus 14-3 after 18 to 24 hrs by two-fold serial dilution method; summary of the method: as §1
[22] = system: Staphylococcus aureus; assay: Antibacterial activity against methicillin-sensitive Staphylococcus aureus 14-4 after 18 to 24 hrs by two-fold serial dilution method; summary of the method: as §1
[23] = system: Staphylococcus aureus; assay: Antibacterial activity against methicillin-resistant Staphylococcus aureus 14-4 after 18 to 24 hrs by two-fold serial dilution method
Summary of the method: (§2)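 Agar media, standard twofold serial dilution. MIC is the lowest concentration giving complete inhibition of bacterial growth after incubation at 35 °C for 18–24 h. Ciprofloxacin and levofloxacin were run as comparators.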

[24] = system: Staphylococcus aureus; assay: Antibacterial activity against methicillin-resistant Staphylococcus aureus 14-5 after 18 to 24 hrs by two-fold serial dilution method; summary of the method: as §2
[25] = system: Staphylococcus epidermidis; assay: Antibacterial activity against methicillin-sensitive Staphylococcus epidermidis 14-2 after 18 to 24 hrs by two-fold serial dilution method; summary of the method: as §1
[26] = system: Staphylococcus epidermidis; assay: Antibacterial activity against methicillin-resistant Staphylococcus epidermidis 14-21 after 18 to 24 hrs by two-fold serial dilution method; summary of the method: as §2
[27] = system: Staphylococcus epidermidis; assay: Antibacterial activity against methicillin-resistant Staphylococcus epidermidis 14-22 after 18 to 24 hrs by two-fold serial dilution method; summary of the method: as §2
[28] = system: Staphylococcus epidermidis; assay: Antibacterial activity against methicillin-resistant Staphylococcus epidermidis 14-37 after 18 to 24 hrs by two-fold serial dilution method; summary of the method: as §2
[29] = system: Staphylococcus epidermidis; assay: Antibacterial activity against methicillin-resistant Staphylococcus epidermidis 14-39 after 18 to 24 hrs by two-fold serial dilution method; summary of the method: as §2
[30] = system: Streptococcus pneumoniae; assay: Antibacterial activity against methicillin-resistant Streptococcus pneumoniae ATCC 19615 after 18 to 24 hrs by two-fold serial dilution method; summary of the method: as §2
[31] = system: Enterococcus faecium; assay: Antibacterial activity against Enterococcus faecium 14-2 after 18 to 24 hrs by two-fold serial dilution method; summary of the method: as §1
[32] = system: Enterococcus faecium; assay: Antibacterial activity against Enterococcus faecium 14-5 after 18 to 24 hrs by two-fold serial dilution method; summary of the method: as §1
[33] = system: Enterococcus faecium; assay: Antibacterial activity against Enterococcus faecium 14-6 after 18 to 24 hrs by two-fold serial dilution method; summary of the method: as §1
[34] = system: Enterococcus faecalis; assay: Antibacterial activity against Enterococcus faecalis 14-1 after 18 to 24 hrs by two-fold serial dilution method; summary of the method: as §1
[35] = system: Enterococcus faecalis; assay: Antibacterial activity against Enterococcus faecalis 14-2 after 18 to 24 hrs by two-fold serial dilution method; summary of the method: as §1

CO/N=C1/CN(c2nc3c(cc2F)c(=O)c(C(=O)O)cn3-c2nc(N)c(F)cc2F)CC1(C)CNC1CC1 (stereo not given)
MIC90 [1]: 15.6 µg/mL (≈ 29.4 µM) | MIC [2]: 16 µg/mL (≈ 30.1 µM) | MIC [3]: 128 µg/mL (≈ 241 µM) | MIC [4]: > 128 µg/mL | MIC [5]: > 128 µg/mL | MIC [6]: 128 µg/mL (≈ 241 µM) | MIC [7]: > 128 µg/mL | MIC [8]: > 128 µg/mL | MIC [9]: > 128 µg/mL | MIC [10]: > 128 µg/mL | MIC [11]: > 128 µg/mL | MIC [12]: > 128 µg/mL | MIC [13]: > 128 µg/mL | MIC [14]: 128 µg/mL (≈ 241 µM) | MIC [15]: 128 µg/mL (≈ 241 µM) | MIC [16]: > 128 µg/mL | MIC [17]: 128 µg/mL (≈ 241 µM) | MIC [18]: > 128 µg/mL | MIC [19]: 0.25 µg/mL (≈ 0.47 µM) | MIC [20]: 16 µg/mL (≈ 30.1 µM) | MIC [21]: 16 µg/mL (≈ 30.1 µM) | MIC [22]: 8 µg/mL (≈ 15.1 µM) | MIC [23]: 32 µg/mL (≈ 60.2 µM) | MIC [24]: 32 µg/mL (≈ 60.2 µM) | MIC [25]: 128 µg/mL (≈ 241 µM) | MIC [26]: 128 µg/mL (≈ 241 µM) | MIC [27]: 32 µg/mL (≈ 60.2 µM) | MIC [28]: 64 µg/mL (≈ 120 µM) | MIC [29]: 128 µg/mL (≈ 241 µM) | MIC [30]: 4 µg/mL (≈ 7.53 µM) | MIC [31]: 64 µg/mL (≈ 120 µM) | MIC [32]: 128 µg/mL (≈ 241 µM) | MIC [33]: 64 µg/mL (≈ 120 µM) | MIC [34]: 128 µg/mL (≈ 241 µM) | MIC [35]: 8 µg/mL (≈ 15.1 µM)
